Measurements of several laboratories.
Each line is one published result; the experiments were not run side by side.
CNR1: Cannabinoid receptor 1 (CNR1, Homo sapiens, UniProt P21554)
PFF0160c: Dihydroorotate dehydrogenase (quinone), mitochondrial (PFF0160c, Plasmodium falciparum, UniProt Q08210)
TBXA2R: Thromboxane A2 receptor (TBXA2R, Homo sapiens, UniProt P21731)

SMILES	target	test	setting	quantity	result
C=CCCCn1c(O)c(N=NC(=O)c2ccccc2)c2ccccc21	CNR1	ligand displacement, radioligand	cell membranes	Ki	1660 nM
Cn1nc2c(=O)n(C3CC3)ncc2c1[C@](O)(c1ccc(C(F)(F)F)c(C#N)c1)C(F)(F)F	PFF0160c	enzyme activity, inhibitor	–	IC50	25.1 nM
C=C1CC/C=C(\C)CC[C@@H]2[C@@H]1CC2(C)C	CNR1	ligand displacement, radioligand	–	Ki	> 10000 nM
CNC(=O)c1ccc(-c2cnn3ccc(C(=O)N(C)c4ccc(Cl)c(C(=O)OC)c4)cc23)cc1	TBXA2R	cell-free assay	–	IC50	> 30000 nM
CCCCCc1cc(O)c2c(c1)OC(C)(CCC=C(C)C)C=C2 (stereo not shown)	CNR1	cell-free assay	–	Ki	> 1000 nM
CCn1cc(C)c2c([C@@H](N)c3ccc(C(F)(F)F)nc3)n(C)nc2c1=O	PFF0160c	enzyme activity, inhibitor	–	IC50	1000 nM
CCC(CC)(NC(=O)c1ccc(C2CC2)c(Cc2ccc(F)cc2)n1)C(=O)NCCOCCOCCNC(=O)c1ccc2c(c1)C1(OC2=O)c2ccc(N(C)C)cc2[Si](C)(C)c2cc(N(C)C)ccc21	CNR1	ligand displacement, radioligand	cell membranes	Ki	462 nM
O=C(N=Nc1c(O)n(CC2CCCCC2)c2ccccc12)c1ccccc1	CNR1	ligand displacement, radioligand	cell membranes	Ki	70.8 nM
Cc1c(Cc2ccc(C(F)(F)F)cc2)n[nH]c1C(=O)NC1CC1	PFF0160c	enzyme activity, inhibitor	–	IC50	> 30000 nM
O=C(N=Nc1c(O)n(CCCCCF)c2ccccc12)c1ccccc1	CNR1	β-arrestin recruitment, agonist	–	EC50	1820 nM
C=C/C=C/CCN1CCC(O)(c2cccc(Br)c2)C1 (stereo not shown)	5-hydroxytryptamine receptor 2A (HTR2A, Homo sapiens, UniProt P28223)	calcium signal, antagonist	–	IC50	15900 nM
CC[C@@](O)(c1cnc(C(F)(F)F)c(Cl)c1)c1c2ccn(C3CC3)c(=O)c2nn1C	PFF0160c	enzyme activity, inhibitor	–	IC50	12.6 nM
COC(=O)c1cc(N(C)C(=O)c2ccn3ncc(-c4ccc(C(=O)O)cc4)c3c2)ccc1Cl	TBXA2R	cell-free assay	–	IC50	> 30000 nM
